Here are results for six molecules from ChEMBL document CHEMBL1123422, “1-Ethyl-7-[3-[(ethylamino)methyl]-1-pyrrolidinyl]-6,8-difluoro-1,4- dihydro-4-oxo-3-quinoline-carboxylic acid. New quinolone antibacterial with potent gram-positive activity” (1986).

Molecules are shown by their SMILES. ≈ marks a conversion by molar mass, not a printed value.

The subject of experiment [1] is Escherichia coli. Kind of experiment: Compound was tested for inhibition of the gram-negative organism Escherichia coli H560. In kind it is functional. An outline of the steps:
(§1)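 MICs read in standard microdilution (microtitration) format against a panel of 10 bacterial organisms; values in µg/mL.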

Experiment [2] deals with DNA gyrase (Escherichia coli) (UniProt P0AES6+P0AES4). Nature of the experiment: Inhibition of DNA gyrase of Escherichia coli H560 cells. An outline of the steps:
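DNA gyrase purified from Escherichia coli H560 cells. Cleavage assay: drug-gyrase-DNA complex denatured, converting closed circular DNA to linear DNA. Linear DNA resolved by gel electrophoresis and stained with ethidium bromide. Value is the minimum drug concentration (µg/mL) giving linear DNA at an intensity relative to oxolinic acid at 10 µg/mL. Aqueous drug stocks made up in 0.1 N NaOH or KOH.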

In experiment [3] the test system is Klebsiella pneumoniae. Kind of experiment: Compound was tested for inhibition of the gram-negative organism Klebsiella pneumoniae MGH-2. In kind it is functional. An outline of the steps: as §1
For experiment [4], the system named is Mus musculus. Nature of the experiment: Compound was evaluated for protective dose against the Escherichia coli vogel lethal infection following peroral administration in mouse. In kind it is functional. Conditions: po, read-out: PD50. In a few lines: (§2)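 Acute lethal systemic infection in female Charles River CD-1 mice (18–22 g), challenged intraperitoneally with an estimated 100 median lethal dose in 5% hog gastric mucin. Single doses in a twofold rising series were given with the challenge, sc as aqueous solution or po by gavage in 5% gum acacia. PD50 (mg/kg) was estimated by log probit from survival of eight mice per dose.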

In experiment [5] the test system is Mus musculus. Nature of the experiment: Compound was evaluated for protective dose against the Escherichia coli vogel lethal infection following sc administration in mouse. In kind it is functional. The conditions noted are these: read-out: PD50. An outline of the steps: as §2
Experiment [6] concerns Mus musculus. Kind of experiment: Compound was evaluated for protective dose against the […] UC-76 lethal infection following po administration in mouse. In kind it is functional. The conditions noted are these: read-out: PD50. An outline of the steps:
as §2

For experiment [7], the system named is Mus musculus. Nature of the experiment: Compound was evaluated for protective dose against the […] UC-76 lethal infection following sc administration in mouse. In kind it is functional. Conditions: read-out: PD50. In a few lines:
as §2

In experiment [8] the test system is Mus musculus. Kind of experiment: Compound was evaluated for protective dose against the Streptococcus pneumoniae SV-1 lethal infection following po administration. In kind it is functional. The conditions noted are these: read-out: PD50. An outline of the steps:
(§3)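 Female Charles River CD-1 mice (18–22 g) were challenged intraperitoneally with an estimated 100 median lethal dose in tryptic soy broth. Single doses, in a twofold rising series, were given at the same time as challenge: subcutaneously as aqueous solution, or orally by gavage in 5% gum acacia. Survival in groups of eight mice per dose gave PD50 (mg/kg) by log probit.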

Experiment [9] relates to Pseudomonas aeruginosa. Nature of the experiment: Compound was tested for inhibition of the gram-negative organism Pseudomonas aeruginosa UI-18. In kind it is functional. In a few lines:
as §1

Experiment [10] deals with Providencia rettgeri. Kind of experiment: Compound was tested for inhibition of the gram-negative organism Providencia rettgeri H1771. In kind it is functional. An outline of the steps:
as §1

The test system of experiment [11] is Enterococcus faecalis. Nature of the experiment: Compound was tested for inhibition of the […] organism Streptococcus faecalis MGH-2. In kind it is functional. In a few lines:
as §1

The test system of experiment [12] is Streptococcus pyogenes. Kind of experiment: Compound was tested for inhibition of the […] organism Streptococcus pyogenes C203. In kind it is functional. An outline of the steps:
as §1

The test system of experiment [13] is Staphylococcus aureus. Nature of the experiment: Compound was tested for inhibition of the […] organism […] H228. In kind it is functional. In a few lines:
as §1

Experiment [14] deals with Staphylococcus aureus. Nature of the experiment: Compound was tested for inhibition of the […] organism […] UC-76. In kind it is functional. In a few lines:
as §1

The test system of experiment [15] is Mus musculus. Kind of experiment: Compound was evaluated for protective dose against Streptococcus pneumoniae SV-1 lethal infection following sc administration. In kind it is functional. The conditions noted are these: read-out: PD50. An outline of the steps: as §3
For experiment [16], the system named is Escherichia coli. Kind of experiment: Compound was tested for inhibition of the gram-negative organism Escherichia coli vogel. In kind it is functional. In a few lines: as §1
For experiment [17], the system named is Enterobacter cloacae. Kind of experiment: Compound was tested for inhibition of the gram-negative organism […] HA 2646. In kind it is functional.

For the molecule `O=C(O)c1cn(C2CC2)c2cc(N3CCNCC3)c(F)cc2c1=O` [CIPROFLOXACIN], the MIC in [1] was found to be 0.025 µg/mL (≈ 0.0754 µM); in [3] it was 0.1 µg/mL (≈ 0.302 µM); in experiment [9], 0.4 µg/mL (≈ 1.21 µM); in experiment [10] it was 0.1 µg/mL (≈ 0.302 µM); in experiment [11], 0.8 µg/mL (≈ 2.41 µM); in experiment [12], 0.8 µg/mL (≈ 2.41 µM). Also, the results for the MIC in experiment [13] and in [14] were 3.1 µg/mL (≈ 9.36 µM) and 0.2 µg/mL (≈ 0.604 µM), respectively. Further, the Min concentration in experiment [2] is 0.5 µg/mL. For the same molecule, the ED50 was 1.2 mg/kg in experiment [4]; 0.25 mg/kg in experiment [5]; 9.5 mg/kg in experiment [6]; 3 mg/kg in experiment [7]; more than 100 mg/kg in experiment [8]; 18 mg/kg in [15].

`CCn1cc(C(=O)O)c(=O)c2cc(F)c(N3CCNCC3)nc21` [ENOXACIN]: the MIC was found to be 0.1 µg/mL (≈ 0.312 µM) in experiment [1]; 0.2 µg/mL (≈ 0.624 µM) in [16]; 0.2 µg/mL (≈ 0.624 µM) in experiment [17]; 0.2 µg/mL (≈ 0.624 µM) in [3]; 1.6 µg/mL (≈ 4.99 µM) in experiment [9]; 0.1 µg/mL (≈ 0.312 µM) in [10]. Besides, the MIC in [11] was determined as 3.1 µg/mL (≈ 9.68 µM); in experiment [12] it was 12.5 µg/mL (≈ 39 µM); in experiment [13] it was 1.6 µg/mL (≈ 4.99 µM); in experiment [14], 0.4 µg/mL (≈ 1.25 µM). The molecule further had a Min concentration in experiment [2] of 5 µg/mL. Further, the ED50 in [4] was 3 mg/kg; in experiment [5] it was 2 mg/kg; in experiment [6], 12 mg/kg; in experiment [7], 10 mg/kg; in experiment [8], more than 200 mg/kg; in experiment [15], more than 100 mg/kg.

For the molecule `CCn1cc(C(=O)O)c(=O)c2ccc(C)nc21` [NALIDIXIC ACID], the MIC was 6.3 µg/mL (≈ 27.1 µM) in experiment [1]; 3.1 µg/mL (≈ 13.3 µM) in experiment [16]; 6.3 µg/mL (≈ 27.1 µM) in [17]; 6.3 µg/mL (≈ 27.1 µM) in [3]; more than 100 µg/mL in experiment [9]; 6.3 µg/mL (≈ 27.1 µM) in experiment [10]. Moreover, the MIC was more than 100 µg/mL in [11], more than 100 µg/mL in experiment [12], 100 µg/mL (≈ 431 µM) in experiment [13] and 25 µg/mL (≈ 108 µM) in experiment [14]. In experiment [2], this molecule came in with a Min concentration of 50 µg/mL. Further, the ED50 is 45 mg/kg in experiment [4]; 26 mg/kg in [5]; more than 100 mg/kg in [6]; more than 100 mg/kg in experiment [7]; more than 100 mg/kg in [8]; more than 100 mg/kg in experiment [15].

As for `CC1COc2c(N3CCN(C)CC3)c(F)cc3c(=O)c(C(=O)O)cn1c23` (centres undefined) [OFLOXACIN], the MIC in [16] was determined as 0.1 µg/mL (≈ 0.277 µM); in experiment [17] it was 0.1 µg/mL (≈ 0.277 µM); in [3] it was 0.1 µg/mL (≈ 0.277 µM); in experiment [9] it was 0.4 µg/mL (≈ 1.11 µM); in experiment [10], 0.2 µg/mL (≈ 0.553 µM); in experiment [11] it was 0.8 µg/mL (≈ 2.21 µM). Besides, the results for the MIC in experiment [12] and in experiment [14] were 0.8 µg/mL (≈ 2.21 µM) and 0.1 µg/mL (≈ 0.277 µM), respectively. This molecule came in with a Min concentration in experiment [2] of 5 µg/mL. In addition, the ED50 in [4] stood at 2 mg/kg; in [5], 0.8 mg/kg; in experiment [6] it was 11 mg/kg; in experiment [7], 5 mg/kg; in experiment [8] it was 68 mg/kg; in experiment [15], 38 mg/kg.

As to `CCn1cc(C(=O)O)c(=O)c2cc3c(cc21)OCO3` [OXOLINIC ACID], the MIC in experiment [1] was 0.2 µg/mL (≈ 0.766 µM); in experiment [16], 0.2 µg/mL (≈ 0.766 µM); in experiment [17], 0.4 µg/mL (≈ 1.53 µM); in [3], 0.2 µg/mL (≈ 0.766 µM); in experiment [9], 6.3 µg/mL (≈ 24.1 µM); in experiment [10] it was 0.1 µg/mL (≈ 0.383 µM). The MIC is 12.5 µg/mL (≈ 47.9 µM) in experiment [11], more than 100 µg/mL in experiment [12], 1.6 µg/mL (≈ 6.12 µM) in experiment [13] and 0.8 µg/mL (≈ 3.06 µM) in [14]. Besides, in experiment [2], the Min concentration was 10 µg/mL. Also, the ED50 is 17 mg/kg in experiment [4], 9 mg/kg in [5], more than 100 mg/kg in experiment [6] and 63 mg/kg in experiment [7].

Take `CCn1cc(C(=O)O)c(=O)c2cc(F)c(N3CCN(C)CC3)cc21` [PEFLOXACIN]: the MIC worked out at 0.1 µg/mL (≈ 0.3 µM) in experiment [1]; 0.025 µg/mL (≈ 0.075 µM) in [16]; 0.05 µg/mL (≈ 0.15 µM) in [3]; 0.4 µg/mL (≈ 1.2 µM) in experiment [9]; 0.05 µg/mL (≈ 0.15 µM) in [10]; 0.8 µg/mL (≈ 2.4 µM) in experiment [11]. For the same molecule, the MIC in experiment [12] amounted to 0.8 µg/mL (≈ 2.4 µM); in experiment [13], 0.2 µg/mL (≈ 0.6 µM); in experiment [14], 0.1 µg/mL (≈ 0.3 µM). Besides, the ED50 is 2.8 mg/kg in experiment [4]; 1.6 mg/kg in [5]; 9.5 mg/kg in [6]; 3.7 mg/kg in [7]; 200 mg/kg in experiment [8]; 96 mg/kg in experiment [15].
